Assay outcomes as filed in PubChem.
PKA-R2B act = PKA-R2B complex activation; P22694+P31323; PKA-R2B holoenzyme dissociation, Cy5-IP20 fluorescence polarization; R2B truncated from residue 108, S112A mutant; 0% DMSO only, 100% 113 µM cGMP; activation, % at 11.4 µM; hit rate 0.079% among 340,000;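 active = activation above a cutoff set at the mean over all compounds plus 3 SD, cut at about 18% in these data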;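 note: higher means more holoenzyme dissociation and a rise in polarization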
Target sequence (P31323 whole entry, looked up, other chains not shown, the tested form may be a part): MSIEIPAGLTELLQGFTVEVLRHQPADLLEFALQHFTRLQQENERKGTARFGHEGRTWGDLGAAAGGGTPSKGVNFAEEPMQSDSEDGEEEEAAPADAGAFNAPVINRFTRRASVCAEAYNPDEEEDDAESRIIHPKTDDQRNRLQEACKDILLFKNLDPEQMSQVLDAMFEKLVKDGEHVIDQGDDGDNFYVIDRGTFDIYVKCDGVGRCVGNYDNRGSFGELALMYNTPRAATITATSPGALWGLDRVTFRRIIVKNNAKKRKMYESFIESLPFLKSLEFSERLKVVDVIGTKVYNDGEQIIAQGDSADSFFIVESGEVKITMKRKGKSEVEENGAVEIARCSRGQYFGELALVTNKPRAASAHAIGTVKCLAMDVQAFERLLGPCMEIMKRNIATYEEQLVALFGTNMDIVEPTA
IMP-1 inh = inhibitors of Pseudomonas aeruginosa IMP-1 metallo-beta-lactamase. inhibition, % at 5.6 µM. AID 1556. purified IMP-1, nitrocefin hydrolysis, epi-absorbance fluorescence. hit rate 0.45% among 290,000;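 active = inhibition above the mean plus 3 SD of all compounds in the same screening run, cut at about 4.5% in these data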
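system = purified recombinant IMP-1 beta-lactamase | amount = 0.2 nM IMP-1, as dispensed | medium = HEPES buffer pH 7.1 with ZnSO4 and Brij 35 | times = 25 °C, 15 min preincubation, 25 min reaction | detection = plate fluorescence quenching by hydrolysis product, ex 480/em 530 nm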
PKA-R1A act = activators of PKA-R1A complex | activation, % at 11.4 µM | P00514+P68181 | PKA-R1A dissociation, Cy5-IP20 fluorescence polarization; scaled: DMSO 0%, 113 µM cGMP 100% | hit rate 0.083% among 340,000;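 active = percent activation above the mean of all tested compounds plus 3 SD, cut at about 19% in these data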;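 note: higher means more PKAc released from R1A so a rise in polarization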
MsrA inhibitor = inhibitors of bovine MsrA; AID 651718; hit rate 0.75% among 360,000; inhibition, % at 15.5 µM; purified bovine MsrA, absorbance read-out
MsrA act = activators of bovine methionine sulfoxide reductase A; purified bovine MsrA, absorbance read-out; activation, % at 10.6 µM; hit rate 0.3% among 360,000; in the data active = activation above about 7.5%
VIM-2 inh = inhibitors of Pseudomonas aeruginosa VIM-2 metallo-beta-lactamase; purified VIM-2, nitrocefin hydrolysis, epi-absorbance fluorescence; inhibition, % at 5.6 µM; hit rate 0.89% among 290,000;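 active = inhibition above the mean of all tested compounds plus 3 SD, cutoff set per screening run, cut at about 7.5% in these data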;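 note: red hydrolysis product quenches plate fluorescence so inhibitors raise well fluorescence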
MsrA conf = bovine MsrA inhibition, confirmed; shares compounds with MsrA inhibitor; purified bovine MsrA, absorbance read-out; inhibition, % at 15.5 µM; hit rate 41% among 2,300;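 note: coupled to thioredoxin reductase with NADPH and selenocystamine and DMSO as substrate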
A number is an active result; i = inactive; nt = no result shown. A selection: hits, their analogues and other compounds. The true share with any hit is near 2.1%. Cut-off read from the data, not from the text of the source, unless noted: active = inhibition above about 4.5%; inactive = the rest.

SMILES | PKA-R2B act | IMP-1 inh | PKA-R1A act | MsrA inhibitor | MsrA act | VIM-2 inh | MsrA conf
COc1ccc(/C=[N+](\[O-])C2N(c3ccccc3)C(=S)SC2(C)C)cc1OC (stereo unspecified) | i | i | i | 5.0 | i | i | i
CCOC(=O)C(C)/C(C)=N\Nc1ccc([N+](=O)[O-])cc1[N+](=O)[O-] (stereo unspecified) | i | i | i | 15 | i | i | 13
COc1ccc(NS(=O)(=O)c2cccc(C(=O)NN=Cc3cc(Br)c(O)c(Br)c3)c2)cc1 | i | nt | i | 5.7 | i | nt | 4.9
O=c1c(-c2ccccc2)coc2c(CN3CCCC3)c(O)ccc12 | i | i | i | 5.5 | i | i | i
O=C(Nc1ccc(C(=O)O)cc1)/C(=C\c1ccco1)NC(=O)c1ccco1 | i | i | i | 4.8 | i | i | 4.9
NC(=O)c1ccsc1NC(=O)c1coc2ccccc2c1=O | i | i | i | 4.7 | i | i | i
C[C@@H]1CN([C@@H](C)CO)C(=O)c2cc(NC(=O)C3CCCCC3)ccc2O[C@@H](C)CCCCO[C@@H]1CN(C)Cc1ccncc1 | i | nt | i | i | i | nt | nt
CCOC(=O)c1cc(C(=O)OCC)c(=O)[nH]c1N1CCCC1 | i | i | i | 6.8 | i | i | i
COc1cc(OC)c(/C=N/NC(=O)c2ccncc2)cc1Br | nt | i | nt | 5.2 | i | i | i
CCOC(=O)c1c(C)nc2c(c1-c1cc(OC)ccc1OC)C(=O)c1ccccc1-2 | i | i | i | i | i | i | nt
COc1ccc(/C=N/n2cncn2)cc1Cn1cc([N+](=O)[O-])cn1 | nt | i | nt | i | i | i | nt
O=[N+]([O-])c1cc(Cl)cc(/C=N\Nc2ccccn2)c1O | i | i | i | i | i | i | nt
O=C(CCCN1C(=O)c2cccc3cccc(c23)C1=O)N1CCN(c2ccccc2O)CC1 | i | i | i | 5.1 | i | i | i
CC1(C)CC(=O)c2sc(NS(=O)(=O)Cc3ccccc3)nc2C1 | i | i | i | 5.3 | i | i | i
COc1ccc(/C=N/N=C2\SCC(=O)N2c2c(C)n(C)n(-c3ccccc3)c2=O)cc1OC | i | i | i | 5.7 | i | i | i
Cc1ccsc1/C=N/NC(=O)c1ccc2c(c1)OCCO2 | i | i | i | i | i | i | nt
CCCCn1c(N)c(N(CC(C)C)C(=O)C2=COCCO2)c(=O)[nH]c1=O | i | nt | i | i | i | nt | nt
O=C(NC12CC3CC(CC(C3)C1)C2)c1cnccn1 | i | i | i | i | i | i | nt
CCCCOCC1CN(Cc2ccccc2OC)S(=O)(=O)c2cc(Cl)ccc2O1 (stereo unspecified) | nt | nt | nt | i | nt | nt | nt
C/C(=N\Nc1ccc([N+](=O)[O-])cc1[N+](=O)[O-])C(C)C(C)C (stereo unspecified) | i | i | i | 16 | i | i | 14
O=S(=O)(c1ccc(C(F)(F)F)cc1)N1CCCc2nc(-c3ccc(F)cc3)ccc21 | nt | nt | nt | i | nt | nt | nt
Cc1ccc(-c2nc(=S)c3c(n2CC2CCCO2)CC(C)(C)OC3)cc1 (stereo unspecified) | i | i | i | 4.9 | i | i | i
Cc1cc(C(=O)N/N=C/c2ccc[nH]2)n[nH]1 | i | i | i | 5.3 | i | i | i
O=C(NCCc1ccc(Cl)cc1Cl)c1cncc(Br)c1 | i | i | i | i | i | i | nt
Cc1ccc(S(=O)(=O)Nc2nc3c(s2)C(=O)CC(C)(C)C3)cc1 | i | i | i | 6.7 | i | i | i
SMILES | PKA-R2B act | IMP-1 inh | PKA-R1A act | MsrA inhibitor | MsrA act | VIM-2 inh | MsrA conf
CCOC(=O)C1(CCOc2ccccc2)CCN(C(=O)CCSC)CC1 | i | i | i | i | i | i | nt
CCN(CC)c1ccc(C(=O)OCC(=O)Nc2ccccc2-c2ccccc2)cc1 | i | i | i | 5.8 | i | i | i
Cc1[nH]c2ccccc2c1CC(=O)Nc1ccc(N(C)c2cccnc2)c(-c2cccc(Cl)c2)c1 | nt | nt | nt | i | nt | nt | nt
CN(C)C(=O)c1ccc(NC(=O)COC(=O)C2(c3ccccc3)CCCC2)cc1 | i | nt | i | i | i | nt | nt
CC1=CCC(C(=O)O)(C(=O)N/N=C/c2cccs2)C(c2ccc(F)cc2)C1 (stereo unspecified) | i | i | i | i | i | i | nt
O=C1N/C(=C\c2ccc(O)cc2)C(O)=C1C=NCc1ccccc1 | i | i | i | 4.9 | i | i | i
NC(=O)CSc1nc2ccccc2n1-c1ccccc1 | i | i | i | i | i | i | nt
CCOc1cc(/C=N/NC(=O)c2cccs2)cc([N+](=O)[O-])c1O | i | i | i | 8.2 | i | i | 4.9
O=C(N/N=C/c1cc(Br)c(O)c(Br)c1)C1CC1 | i | i | i | 5.3 | i | i | 4.6
CCOC(=O)C1CCN(C(=S)Nc2ccc(C)cc2)CC1 | i | i | i | i | i | i | nt
COc1ccc(/C=N/NC(=O)c2cccc(NC(=O)c3ccccc3Cl)c2)c(OC)c1 | i | i | i | 5.3 | i | i | i
CN(C)c1cccc(NC2=CC(=[N+]3CCOCC3)CC(C)(C)C2)c1 | i | i | i | 4.8 | i | i | 5.2
O=C(N/N=C/c1ccc[nH]1)c1cc(-c2cccs2)nc2ccccc12 | i | i | i | 4.9 | i | i | i
Cc1nc2ccccn2c1C(=O)N/N=C/c1ccc([N+](=O)[O-])o1 | i | i | i | 5.2 | i | i | i
CCc1ccc[n+](-c2[nH]c(=O)sc2/C=N/NC([S-])=Nc2ccccc2)c1 | i | i | i | 6.5 | i | i | i
Cc1cc(C)c2oc(=O)cc(CN3CCN(Cc4ccccc4)CC3)c2c1 | i | i | i | i | i | i | nt
CCOC(=O)C1=CN(Cc2cccc(-c3ccc4c(c3)OCO4)c2)S(=O)(=O)N(C)C1C (stereo unspecified) | i | nt | i | i | i | nt | nt
N#C/C(=C\c1ccc[nH]1)C(=O)Nc1ccccc1F | i | i | i | i | i | i | nt
COc1cc(CNCc2ccccn2)ccc1OCc1ccc(Cl)cc1Cl | i | i | i | i | i | i | nt
O=C1NC(=S)N/C1=C/C=C/c1ccccc1 | i | i | i | 4.7 | i | i | i
FC(F)(F)c1ccc(N/N=C/c2cccnc2)nc1 | i | i | i | i | i | i | nt
Cc1cc(C(=O)O)ccc1-n1c(C)cc(/C=C2\SC(=O)NC2=O)c1C | i | i | i | 5.7 | i | i | i
O=C(NCc1ccccc1)[C@@H]1CCCN1C(=O)[C@H]1CCCN1C(=O)c1c(F)cccc1F | nt | nt | nt | i | nt | nt | nt
CCOC(=O)C1=CCC(c2ccccc2C)N(S(=O)(=O)c2ccc(C)cc2)C1 (stereo unspecified) | nt | nt | nt | i | i | nt | nt
COc1ccc2[nH]c(C(=O)N/N=C/c3ccccc3OC)cc2c1 | i | i | i | 5.8 | i | i | 5.4
CC[N+]1(C)[C@@H]2CC[C@H]1CC(OC(=O)[C@H]1CCC(C(=O)OC3C[C@H]4CC[C@@H](C3)[N+]4(C)CC)(c3ccccc3)c3ccccc31)C2 (stereo partly specified) | i | nt | i | i | i | nt | nt
COc1cc(/C=N/Nc2ccccn2)ccc1O | i | i | i | i | i | i | nt
Cc1ncc(CO)c2c1Oc1nc(-c3ccccc3F)nc(SCC(=O)N(C)c3ccccc3)c1C2 | i | i | i | nt | i | i | nt
CCOC(=O)N1CCC(NC(=O)c2oc3c(C)c(C)ccc3c2C)CC1 | i | i | i | i | i | i | nt
Cc1cc(C)n2nc(N)c(N=Nc3ccccc3)c2n1 | i | i | i | 5.2 | i | i | i
